Results: ChEMBL document CHEMBL1127300, “Identification, synthesis, and characterization of a unique class of N-methyl-D-aspartate antagonists. The 6,11-ethanobenzo[b]quinolizinium cation” (J Med Chem, 1994)
Counter-ions that a name gives are not always drawn.

Experiments:
[1] = target: Glutamate NMDA receptor; assay: Binding affinity was determined towards NMDA receptor using [3H]thienylcyclidine as radioligand; format: protein-complex assay
Method in brief: (§1)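 Rat (male Sprague–Dawley) whole-brain membranes, washed three times in 50 mM Tris-HCl pH 7.7 and resuspended in 5 mM Tris-HCl at 0.5 mg protein/tube. About 1 nM [3H]TCP final with varied test concentrations. 25 min at room temperature. Nonspecific binding defined with 100 μM PCP. Filtration on PEI-soaked glass-fibre filters and scintillation counting.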

[2] = organism: Mus musculus; assay: In vitro neuroprotective efficacy determined to protect cultured mouse cortical neurons from an excitotoxic exposure to NMDA; format: functional
[3] = organism: Mus musculus; assay: In vitro for neuroprotective efficacy to protect cultured cortical neurons from an excitotoxic exposure to NMDA receptor.; format: functional
[4] = organism: Mus musculus; assay: Electrophysiological responses in open channel block to NMDA were recorded in 13-day old mouse cortical neuronal cultures.; format: functional
[5] = Ratio between closed channel blockade to open channel blockade; format: functional
Method in brief: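 Whole-cell voltage clamp at −60 mV, room temperature (ca. 23 °C), in day-13 mouse cortical neurons; 100 μM NMDA. Open-channel block: NMDA with compound for 300 s; current at 300 s normalized to peak, % inhibition vs controls. Closed-channel block: 30 min with compound plus 10 μM 7-chlorokynurenate without NMDA, 1–2 min wash, then NMDA response vs two baseline responses. IC50 from Hill-type fit.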

[6] = target: Histamine H1 receptor (Mus musculus) (UniProt P70174); assay: Percent inhibition of radioligand [3H]pyrilamine binding to H1 receptor at 10 uM concentration
[7] = Percent inhibition of […] binding to GABA-A benzodiazepine receptor at 10 uM
[8] = organism: Mus musculus; assay: Percent inhibition of radioligand [3H]-LSD binding to 5-HT receptor at 10 uM concentration
[9] = Percent inhibition of radioligand [3H]NECA binding to A1,A2 receptor at 10 uM concentration
[10] = target: Beta-adrenergic receptor (Mus musculus) (UniProt P34971+P18762+P25962); assay: Percent inhibition of radioligand [3H]DHAP binding to beta receptor at 10 uM concentration; format: protein assay
[11] = target: D(1A) dopamine receptor (Mus musculus) (UniProt Q61616); assay: Percent inhibition of radioligand [3H]SCH-23390 binding to dopamine receptor D1 at 10 uM concentration
[12] = target: Alpha-1 adrenergic receptor (Mus musculus) (UniProt P97714+P97717+P97718); assay: Percent inhibition of radioligand [3H]prazosin binding to alpha-1 receptor at 10 uM concentration; format: protein assay
[13] = target: Opioid receptor (Mus musculus) (UniProt P42866+P32300+P33534); assay: Percent inhibition of radioligand [3H]-naxalone binding to opiate receptor at 10 uM concentration; format: protein assay
[14] = target: Sigma non-opioid intracellular receptor 1 (Mus musculus) (UniProt O55242); assay: Percent inhibition of radioligand [3H]DTG binding to sigma receptor at 10 uM concentration
[15] = target: Muscarinic acetylcholine receptor (Mus musculus) (UniProt Q920H4+Q9ERZ4+P12657+P32211+Q9ERZ3); assay: Percent inhibition of radioligand [3H]QNB binding to muscarinic receptor at 10 uM concentration; format: protein assay
[16] = target: Alpha-2 adrenergic receptor (Mus musculus) (UniProt P30545+Q01338+Q01337); assay: Percent inhibition of radioligand [3H]rauwolscine binding to alpha-2 receptor at 10 uM concentration; format: protein assay
[17] = target: D(2) dopamine receptor (Mus musculus) (UniProt P61168); assay: Percent inhibition of radioligand [3H]raclopride binding to D2 receptor at 10 uM concentration
[18] = target: D(1A) dopamine receptor (Mus musculus) (UniProt Q61616); assay: Percent inhibition of radioligand [3H]SCH-23,390 binding to dopamine receptor D1 at 10 uM concentration
[19] = target: Glutamate NMDA receptor; assay: Binding affinity was determined towards NMDA receptor using [3H]TCP as radioligand in rat
Method in brief: as §1, with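 “counting. Ki from EBDA/LIGAND; mean ± SEM of ≥3 determinations in triplicate.” for “counting.”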

[20] = organism: Mus musculus; assay: Electrophysiological responses in closed channel block to NMDA were recorded in 13-day old mouse cortical neuronal cultures.; format: functional

Sequence of Histamine H1 receptor (Mus musculus) (P70174 whole entry): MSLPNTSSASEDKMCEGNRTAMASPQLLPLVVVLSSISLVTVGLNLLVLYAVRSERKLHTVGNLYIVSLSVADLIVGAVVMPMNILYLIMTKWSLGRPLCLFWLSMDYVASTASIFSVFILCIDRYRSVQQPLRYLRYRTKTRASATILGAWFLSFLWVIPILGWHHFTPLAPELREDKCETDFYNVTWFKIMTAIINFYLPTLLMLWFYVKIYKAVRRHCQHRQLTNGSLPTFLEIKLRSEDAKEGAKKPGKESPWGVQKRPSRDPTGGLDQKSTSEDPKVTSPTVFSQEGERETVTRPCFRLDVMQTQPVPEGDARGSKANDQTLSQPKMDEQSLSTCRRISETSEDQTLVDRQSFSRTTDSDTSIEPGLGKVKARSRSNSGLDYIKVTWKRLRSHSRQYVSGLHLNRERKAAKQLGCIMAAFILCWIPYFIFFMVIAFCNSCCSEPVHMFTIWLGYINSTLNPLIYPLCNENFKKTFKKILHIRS
Sequence of D(1A) dopamine receptor (Mus musculus) (Q61616 whole entry): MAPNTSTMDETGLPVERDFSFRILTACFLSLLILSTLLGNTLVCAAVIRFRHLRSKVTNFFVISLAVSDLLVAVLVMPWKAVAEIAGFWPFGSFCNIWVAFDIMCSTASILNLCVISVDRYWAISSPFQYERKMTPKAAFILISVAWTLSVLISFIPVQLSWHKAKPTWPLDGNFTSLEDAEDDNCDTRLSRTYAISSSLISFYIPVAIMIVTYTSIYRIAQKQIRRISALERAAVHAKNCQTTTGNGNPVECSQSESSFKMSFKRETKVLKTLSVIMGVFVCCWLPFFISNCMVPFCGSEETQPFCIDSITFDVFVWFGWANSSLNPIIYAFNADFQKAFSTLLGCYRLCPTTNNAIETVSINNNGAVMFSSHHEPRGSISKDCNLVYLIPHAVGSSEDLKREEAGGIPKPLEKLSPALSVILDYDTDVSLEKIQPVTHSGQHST
Sequence of Sigma non-opioid intracellular receptor 1 (Mus musculus) (O55242 whole entry): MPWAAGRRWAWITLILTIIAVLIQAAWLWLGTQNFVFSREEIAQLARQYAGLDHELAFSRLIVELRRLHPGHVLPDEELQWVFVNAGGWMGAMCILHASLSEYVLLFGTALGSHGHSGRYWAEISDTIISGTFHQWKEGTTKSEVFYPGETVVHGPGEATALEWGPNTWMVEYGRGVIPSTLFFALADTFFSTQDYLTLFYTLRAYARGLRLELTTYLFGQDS
Sequence of Beta-adrenergic receptor (Mus musculus) (P18762 whole entry, looked up): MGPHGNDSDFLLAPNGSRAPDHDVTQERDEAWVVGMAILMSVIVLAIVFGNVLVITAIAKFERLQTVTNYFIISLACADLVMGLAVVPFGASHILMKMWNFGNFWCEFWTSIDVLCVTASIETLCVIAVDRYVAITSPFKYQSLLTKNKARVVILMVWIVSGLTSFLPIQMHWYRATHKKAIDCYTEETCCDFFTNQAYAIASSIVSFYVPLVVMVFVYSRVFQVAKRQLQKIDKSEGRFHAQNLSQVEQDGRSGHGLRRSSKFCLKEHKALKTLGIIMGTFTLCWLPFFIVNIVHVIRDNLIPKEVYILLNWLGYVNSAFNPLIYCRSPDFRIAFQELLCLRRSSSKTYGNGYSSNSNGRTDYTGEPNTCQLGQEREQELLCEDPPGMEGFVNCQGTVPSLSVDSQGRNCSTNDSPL
Sequence of Beta-adrenergic receptor (Mus musculus) (P25962 whole entry, looked up): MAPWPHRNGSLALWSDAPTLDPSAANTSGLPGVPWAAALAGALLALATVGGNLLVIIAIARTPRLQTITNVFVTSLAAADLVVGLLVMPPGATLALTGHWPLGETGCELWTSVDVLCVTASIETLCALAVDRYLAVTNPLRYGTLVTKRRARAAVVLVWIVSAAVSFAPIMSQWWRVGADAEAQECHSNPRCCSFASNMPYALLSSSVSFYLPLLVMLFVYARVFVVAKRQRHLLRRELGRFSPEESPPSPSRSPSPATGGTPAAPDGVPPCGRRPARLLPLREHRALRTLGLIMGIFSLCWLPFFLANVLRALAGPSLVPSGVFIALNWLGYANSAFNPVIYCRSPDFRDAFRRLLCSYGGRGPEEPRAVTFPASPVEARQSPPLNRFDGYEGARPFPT
Sequence of Beta-adrenergic receptor (Mus musculus) (P34971 whole entry, looked up): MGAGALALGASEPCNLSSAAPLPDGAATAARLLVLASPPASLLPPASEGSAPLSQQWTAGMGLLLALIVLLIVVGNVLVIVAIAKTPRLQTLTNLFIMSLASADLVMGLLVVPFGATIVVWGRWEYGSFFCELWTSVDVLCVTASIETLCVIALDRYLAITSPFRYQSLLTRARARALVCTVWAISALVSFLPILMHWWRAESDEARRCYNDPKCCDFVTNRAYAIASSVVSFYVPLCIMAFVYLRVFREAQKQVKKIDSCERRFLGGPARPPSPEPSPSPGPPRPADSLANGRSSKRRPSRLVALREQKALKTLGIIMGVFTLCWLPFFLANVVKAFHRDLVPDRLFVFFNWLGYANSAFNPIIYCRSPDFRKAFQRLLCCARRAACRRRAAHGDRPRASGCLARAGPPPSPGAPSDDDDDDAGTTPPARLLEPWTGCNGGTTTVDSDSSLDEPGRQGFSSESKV
Sequence of Alpha-1 adrenergic receptor (Mus musculus) (P97714 whole entry, looked up): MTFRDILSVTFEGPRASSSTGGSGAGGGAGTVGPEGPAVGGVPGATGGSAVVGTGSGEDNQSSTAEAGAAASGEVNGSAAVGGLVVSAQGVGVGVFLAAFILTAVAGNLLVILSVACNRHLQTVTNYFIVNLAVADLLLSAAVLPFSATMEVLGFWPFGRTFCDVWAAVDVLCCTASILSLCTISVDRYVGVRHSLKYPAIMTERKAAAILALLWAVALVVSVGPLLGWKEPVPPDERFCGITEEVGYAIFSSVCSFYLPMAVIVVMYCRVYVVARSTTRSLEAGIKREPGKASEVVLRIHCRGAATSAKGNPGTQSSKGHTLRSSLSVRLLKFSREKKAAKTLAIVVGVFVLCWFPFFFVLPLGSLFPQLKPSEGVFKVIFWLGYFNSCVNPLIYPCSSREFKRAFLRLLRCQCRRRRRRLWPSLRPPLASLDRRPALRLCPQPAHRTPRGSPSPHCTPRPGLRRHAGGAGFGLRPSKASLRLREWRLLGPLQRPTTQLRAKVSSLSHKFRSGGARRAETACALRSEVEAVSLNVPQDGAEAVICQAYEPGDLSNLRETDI
Sequence of Alpha-1 adrenergic receptor (Mus musculus) (P97717 whole entry, looked up): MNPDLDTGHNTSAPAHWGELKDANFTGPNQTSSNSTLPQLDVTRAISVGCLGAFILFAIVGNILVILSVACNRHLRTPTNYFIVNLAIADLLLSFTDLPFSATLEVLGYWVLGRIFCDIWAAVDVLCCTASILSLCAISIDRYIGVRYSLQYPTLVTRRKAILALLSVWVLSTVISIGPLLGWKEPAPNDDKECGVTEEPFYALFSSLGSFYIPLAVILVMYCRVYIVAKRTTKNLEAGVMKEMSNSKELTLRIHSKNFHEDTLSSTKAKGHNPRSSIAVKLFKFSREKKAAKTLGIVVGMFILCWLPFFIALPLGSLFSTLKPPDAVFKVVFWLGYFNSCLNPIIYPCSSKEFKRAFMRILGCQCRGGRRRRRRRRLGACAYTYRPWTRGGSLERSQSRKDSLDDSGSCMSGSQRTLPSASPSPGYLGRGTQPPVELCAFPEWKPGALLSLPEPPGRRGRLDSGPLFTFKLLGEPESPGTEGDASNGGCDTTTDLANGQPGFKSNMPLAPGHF
Sequence of Alpha-1 adrenergic receptor (Mus musculus) (P97718 whole entry, looked up): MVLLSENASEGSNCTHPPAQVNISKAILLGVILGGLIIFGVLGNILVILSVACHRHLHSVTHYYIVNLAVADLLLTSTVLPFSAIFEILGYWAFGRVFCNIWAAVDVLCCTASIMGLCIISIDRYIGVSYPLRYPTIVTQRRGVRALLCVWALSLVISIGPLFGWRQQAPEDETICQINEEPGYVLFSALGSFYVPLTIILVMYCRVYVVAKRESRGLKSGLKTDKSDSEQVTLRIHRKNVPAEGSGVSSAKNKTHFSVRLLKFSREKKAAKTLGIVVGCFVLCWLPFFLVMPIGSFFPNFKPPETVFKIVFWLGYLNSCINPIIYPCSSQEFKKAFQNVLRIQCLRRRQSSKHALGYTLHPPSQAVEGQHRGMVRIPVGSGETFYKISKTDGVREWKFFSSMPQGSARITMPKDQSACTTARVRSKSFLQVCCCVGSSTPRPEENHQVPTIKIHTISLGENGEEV
Sequence of D(2) dopamine receptor (Mus musculus) (P61168 whole entry): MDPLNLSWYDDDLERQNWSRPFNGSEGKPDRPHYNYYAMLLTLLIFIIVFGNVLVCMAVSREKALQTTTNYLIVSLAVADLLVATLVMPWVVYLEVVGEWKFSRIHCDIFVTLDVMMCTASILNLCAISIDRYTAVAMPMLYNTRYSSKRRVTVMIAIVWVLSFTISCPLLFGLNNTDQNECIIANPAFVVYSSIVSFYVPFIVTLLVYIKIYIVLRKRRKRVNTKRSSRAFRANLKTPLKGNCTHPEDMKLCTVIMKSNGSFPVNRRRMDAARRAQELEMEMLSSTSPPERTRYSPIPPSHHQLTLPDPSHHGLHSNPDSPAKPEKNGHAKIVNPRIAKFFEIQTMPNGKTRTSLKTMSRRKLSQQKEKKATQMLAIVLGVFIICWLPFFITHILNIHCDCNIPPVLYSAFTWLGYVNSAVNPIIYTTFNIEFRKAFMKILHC

CCOC1(OCC)C2c3cc(C(F)(F)F)ccc3C([n+]3ccccc32)C1(C)C (configuration not stated)
Ki [1]: 401 nM

CCOC1(OCC)C2c3cc(Br)ccc3C([n+]3ccccc32)C1(C)C.[O-][Cl+3]([O-])([O-])[O-] (configuration not stated)
Ki [1]: 52 nM
IC50 ([2]; Mus musculus): 173 nM

CCOC1(OCC)C2c3ccccc3C([n+]3c(C)cccc32)C1(C)C (configuration not stated)
Ki [1]: 314 nM

CCOC1(OCC)C2c3cc([N+](=O)[O-])ccc3C([n+]3ccccc32)C1(C)C.[O-][Cl+3]([O-])([O-])[O-] (configuration not stated)
Ki [1]: 2760 nM
IC50 [3]: 15300 nM

CCOC1(OCC)C2c3c(OC)cccc3C([n+]3ccccc32)C1(C)C (configuration not stated)
Ki [1]: 13 nM
IC50 ([2]; Mus musculus): 22 nM

CCOC1(OCC)C2c3cccc(OC)c3C([n+]3ccccc32)C1(C)C (configuration not stated)
Ki [1]: 1840 nM

COC1(OC)C2c3ccccc3C([n+]3ccccc32)C1(C)C (configuration not stated)
Ki [1]: 103 nM

CCOC1(OCC)C2c3cc(Cl)ccc3C([n+]3ccccc32)C1(C)C (configuration not stated)
Ki [1]: 12 nM

CCOC1(OCC)C2c3c(OC(C)C)cccc3C([n+]3ccccc32)C1(C)C (configuration not stated)
Ki [1]: 48 nM

CCOC1(OCC)C2c3cccc(C)c3C([n+]3ccccc32)C1(C)C (configuration not stated)
Ki [1]: 455 nM

CCOC1(OCC)C2c3cc(OC)ccc3C([n+]3ccccc32)C1(C)C (configuration not stated)
Ki [1]: 4 nM
IC50 ([2]; Mus musculus): 157 nM

CC1(C)C2c3ccccc3C(c3cccc[n+]32)C12OCCCO2 (configuration not stated)
Ki [1]: 2900 nM

CCOC1(OCC)C2c3ccccc3C([n+]3ccccc32)C1(CC)CC (configuration not stated)
Ki [1]: 11 nM

CCOC1(OCC)CC2c3ccccc3C1c1cccc[n+]12 (configuration not stated)
Ki [1]: 3800 nM
IC50 ([2]; Mus musculus): 95000 nM

CCOC1(OCC)C2c3c(C)cccc3C([n+]3ccccc32)C1(C)C (configuration not stated)
Ki [1]: 46 nM

CC1(C)C2c3ccccc3C(c3cccc[n+]32)C12OCCO2 (configuration not stated)
Ki [1]: 3460 nM

CCOC1(OCC)C2c3c(O)cccc3C([n+]3ccccc32)C1(C)C (configuration not stated)
Ki [1]: 8 nM

CCOC1(OCC)C2c3c(OC)ccc(OC)c3C([n+]3ccccc32)C1(C)C (configuration not stated)
Ki [1]: > 10000 nM

CCOC1(OCC)C2c3c(Br)cccc3C([n+]3ccccc32)C1(C)C.[O-][Cl+3]([O-])([O-])[O-] (configuration not stated)
Ki [1]: 132 nM
IC50 ([2]; Mus musculus): 1040 nM

CCCOC1(OCCC)C2c3ccccc3C([n+]3ccccc32)C1(C)C.[O-][Cl+3]([O-])([O-])[O-] (configuration not stated)
Ki [1]: 12 nM
IC50 ([2]; Mus musculus): 85 nM

CCOC1(OCC)C2c3ccccc3C([n+]3ccccc32)C1(OCC)OCC (configuration not stated)
Ki [1]: 4990 nM

CC1(C)C(=O)C2c3ccccc3C1[n+]1ccccc12 (configuration not stated)
Ki [1]: > 10000 nM

CCOC1(OCC)C2c3ccccc3C([n+]3cccc(OC)c32)C1(C)C (configuration not stated)
Ki [1]: 26 nM

CCOC1(OCC)C2c3c(OC(C)=O)cccc3C([n+]3ccccc32)C1(C)C (configuration not stated)
Ki [1]: 26 nM

CCOC1(OCC)C2c3ccc(OC)cc3C([n+]3ccccc32)C1(C)C (configuration not stated)
Ki [1]: 123 nM

CCOC1(OCC)C2(C)c3ccccc3C([n+]3ccccc32)C1(C)C.[O-][Cl+3]([O-])([O-])[O-] (configuration not stated)
Ki [1]: 11 nM
IC50 ([2]; Mus musculus): 32 nM

CCOC1(OCC)C2c3ccccc3C([n+]3ccccc32)C1(C)C (racemic) [listing 1 of 2 here]
IC50 [4]: 260 nM
Ki [1]: 8 nM

CCOC1(OCC)C2c3ccccc3C([n+]3ccccc32)C1(C)C (racemic) [listing 2 of 2 here]
Ratio [5]: > 384 CC/OC

CCOC1(OCC)C2c3ccccc3C([n+]3ccccc32)C1(C)C (single isomer, unassigned; (+)) [listing 1 of 2 here]
Ki [1]: 11 nM
IC50 ([2]; Mus musculus): 50 nM

CCOC1(OCC)C2c3ccccc3C([n+]3ccccc32)C1(C)C (single isomer, unassigned; (+)) [listing 2 of 2 here]
inhibition [6]: 55%
inhibition [7]: 14%
inhibition [8]: 12%
inhibition [9]: 1%
inhibition [10]: 4%
inhibition [11]: 7%
inhibition [12]: 51%
inhibition [13]: 73%
inhibition [14]: 31%
inhibition [15]: 53%
inhibition [16]: 52%
inhibition [17]: 20%

CCOC1(OCC)C2c3ccccc3C([n+]3ccccc32)C1(C)C (single isomer, unassigned; (-)) [listing 1 of 2 here]
Ki [1]: 4 nM
IC50 [2]: 26 nM

CCOC1(OCC)C2c3ccccc3C([n+]3ccccc32)C1(C)C (single isomer, unassigned; (-)) [listing 2 of 2 here]
inhibition [6]: 0%
inhibition [8]: 11%
inhibition [9]: 3%
inhibition [10]: 3%
inhibition [18]: 1%
inhibition [12]: 23%
inhibition [13]: 51%
inhibition [14]: 21%
inhibition [15]: 50%
inhibition [16]: 32%
inhibition [17]: 9%

CCOC1(OCC)C2c3ccccc3C(C1C)[n+]1ccccc12.[O-][Cl+3]([O-])([O-])[O-] (stereo in doubt; 1a)
IC50 ([2]; Mus musculus): 810 nM
Ki [19]: 115 nM

CCOC1(OCC)C2c3ccccc3C(C1C)[n+]1ccccc12.[O-][Cl+3]([O-])([O-])[O-] (stereo in doubt; 1b)
Ki [1]: 34 nM
IC50 [2]: 1160 nM

CCOC1C2c3ccccc3C([n+]3ccccc32)C1(C)C (stereo in doubt; 7a)
Ki [1]: 465 nM

CCOC1C2c3ccccc3C([n+]3ccccc32)C1(C)C (stereo in doubt; 7b)
Ki [1]: 1880 nM

C[C@]12N[C@H](Cc3ccccc31)c1ccccc12 [DIZOCILPINE MALEATE]
IC50 [20]: 5.8 nM

c1ccc(C2(N3CCCCC3)CCCCC2)cc1 [PHENCYCLIDINE]
Ki [1]: 38 nM
